Measurements: ChEMBL document CHEMBL1275459 (2008)
Converted amounts (≈) assume the structure as drawn.

How the values were obtained:
[1] = system: Klebsiella pneumoniae; experiment: Antimicrobial activity against ciprofloxacin-susceptible Klebsiella pneumoniae isolate 724 harboring GyrA Ser83Ile mutant gene by agar dilution method; format: functional
[2] = system: Klebsiella pneumoniae; experiment: Antimicrobial activity against ciprofloxacin-intermediate resistant Klebsiella pneumoniae isolate 715 by agar dilution method; format: functional
[3] = system: Klebsiella pneumoniae; experiment: Antimicrobial activity against ciprofloxacin-resistant Klebsiella pneumoniae isolate 828 harboring GyrA Ser83Ile and Gly177Arg mutant gene by agar dilution method; format: functional
[4] = system: Klebsiella pneumoniae; experiment: Antimicrobial activity against ciprofloxacin-resistant Klebsiella pneumoniae isolate 27 harboring GyrA Ser83Leu, Asp78Asn, Ala171Ser and Val198Ile mutant gene by agar dilution method; format: functional
[5] = system: Klebsiella pneumoniae; experiment: Antimicrobial activity against ciprofloxacin-susceptible Klebsiella pneumoniae isolate 577 by agar dilution method; format: functional
Method in brief: (§1)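 MIC read by agar dilution on Mueller-Hinton agar following CLSI (formerly NCCLS) recommendations. K. pneumoniae isolates were identified with the API 20E system and confirmed as nonduplicated by randomly amplified polymorphic DNA analysis.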

[6] = system: Klebsiella pneumoniae; experiment: Antimicrobial activity against ciprofloxacin-resistant Klebsiella pneumoniae isolate 721 harboring GyrA Ala171Ser, Leu187Ile and Val198Ile mutant gene by agar dilution method; format: functional
[7] = system: Klebsiella pneumoniae; experiment: Antimicrobial activity against ciprofloxacin-resistant Klebsiella pneumoniae isolate 772 harboring GyrA Ser83Ile mutant gene by agar dilution method; format: functional
[8] = system: Klebsiella pneumoniae; experiment: Antimicrobial activity against ciprofloxacin-susceptible Klebsiella pneumoniae isolate 838 harboring GyrA Ser83Tyr, Ala171Ser, Leu187Ile and Val198Ile mutant gene by agar dilution method; format: functional
[9] = system: Klebsiella pneumoniae; experiment: Antimicrobial activity against ciprofloxacin-resistant Klebsiella pneumoniae isolate 827 harboring GyrA Ser83Ile mutant gene by agar dilution method; format: functional
[10] = system: Klebsiella pneumoniae; experiment: Antimicrobial activity against ciprofloxacin-susceptible Klebsiella pneumoniae isolate 212 harboring GyrA Ala171Ser, Leu187Ile and Val198Ile mutant gene by agar dilution method; format: functional
[11] = system: Klebsiella pneumoniae; experiment: Antimicrobial activity against ciprofloxacin-resistant Klebsiella pneumoniae isolate 103 harboring GyrA Ser83Leu, Asp78Asn, Ala171Ser and Val198Ile mutant gene by agar dilution method; format: functional
[12] = system: Klebsiella pneumoniae; experiment: Antimicrobial activity against ciprofloxacin-resistant Klebsiella pneumoniae isolate 663 harboring GyrA Ser83Leu, Asp78Asn, Ala171Ser and Val198Ile mutant gene by agar dilution method; format: functional
[13] = system: Klebsiella pneumoniae; experiment: Antimicrobial activity against ciprofloxacin-resistant Klebsiella pneumoniae isolate 863 harboring GyrA Ser83Leu, Asp78Asn, Ala171Ser and Val198Ile mutant gene by agar dilution method; format: functional
[14] = system: Klebsiella pneumoniae; experiment: Antimicrobial activity against ciprofloxacin-susceptible Klebsiella pneumoniae isolate 760 by agar dilution method; format: functional
[15] = system: Klebsiella pneumoniae; experiment: Antimicrobial activity against ciprofloxacin-resistant Klebsiella pneumoniae isolate 94 harboring GyrA Ser83Leu, Asp78Asn, Ala171Ser and Val198Ile mutant gene by agar dilution method; format: functional
[16] = system: Klebsiella pneumoniae; experiment: Antimicrobial activity against ciprofloxacin-intermediate resistant Klebsiella pneumoniae isolate 753 harboring GyrA Ser83Ile mutant gene by agar dilution method; format: functional
[17] = system: Klebsiella pneumoniae; experiment: Antimicrobial activity against ciprofloxacin-resistant Klebsiella pneumoniae isolate 234 harboring GyrA Ser83Leu, Asp78Asn, Ala171Ser and Val198Ile mutant gene by agar dilution method; format: functional
[18] = system: Klebsiella pneumoniae; experiment: Antimicrobial activity against ciprofloxacin-susceptible Klebsiella pneumoniae isolate 738 by agar dilution method; format: functional; method in brief: as §1
[19] = system: Klebsiella pneumoniae; experiment: Antimicrobial activity against ciprofloxacin-susceptible Klebsiella pneumoniae isolate 840 harboring GyrA Ala171Ser, Leu187Ile and Val198Ile mutant gene by agar dilution method; format: functional
[20] = system: Klebsiella pneumoniae; experiment: Antimicrobial activity against ciprofloxacin-resistant Klebsiella pneumoniae isolate 205 harboring GyrA Ser83Leu, Asp78Asn, Ala171Ser and Val198Ile mutant gene by agar dilution method; format: functional
[21] = system: Klebsiella pneumoniae; experiment: Antimicrobial activity against ciprofloxacin-resistant Klebsiella pneumoniae isolate 769 harboring GyrA Ser83Ile and Gly177Arg mutant gene by agar dilution method; format: functional
[22] = system: Klebsiella pneumoniae; experiment: Antimicrobial activity against ciprofloxacin-susceptible Klebsiella pneumoniae isolate 182 harboring GyrA Ser83Thr and Ala171Ser mutant gene by agar dilution method; format: functional
[23] = system: Klebsiella pneumoniae; experiment: Antimicrobial activity against ciprofloxacin-resistant Klebsiella pneumoniae isolate 719 harboring GyrA Ser83Leu, Asp78Asn, Ala171Ser and Val198Ile mutant gene by agar dilution method; format: functional
[24] = system: Klebsiella pneumoniae; experiment: Antimicrobial activity against ciprofloxacin-susceptible Klebsiella pneumoniae isolate 517 harboring GyrA Ala171Ser, Leu187Ile and Val198Ile mutant gene by agar dilution method; format: functional
[25] = system: Klebsiella pneumoniae; experiment: Antimicrobial activity against ciprofloxacin-resistant Klebsiella pneumoniae isolate 836 by agar dilution method; format: functional
[26] = system: Klebsiella pneumoniae; experiment: Antimicrobial activity against ciprofloxacin-intermediate resistant Klebsiella pneumoniae isolate 21 by agar dilution method; format: functional
[27] = system: Klebsiella pneumoniae; experiment: Antimicrobial activity against ciprofloxacin-susceptible Klebsiella pneumoniae isolate 49 harboring GyrA Asp87Asn, Arg154Ser and Ala171Ser mutant gene by agar dilution method; format: functional
[28] = system: Klebsiella pneumoniae; experiment: Antimicrobial activity against ciprofloxacin-susceptible Klebsiella pneumoniae isolate 737 harboring GyrA Ser83Leu and Val198Ile mutant gene by agar dilution method; format: functional
[29] = system: Klebsiella pneumoniae; experiment: Antimicrobial activity against ciprofloxacin-resistant Klebsiella pneumoniae isolate 149 harboring GyrA Ser83Leu, Asp78Asn, Ala171Ser and Val198Ile mutant gene by agar dilution method; format: functional
[30] = system: Klebsiella pneumoniae; experiment: Antimicrobial activity against ciprofloxacin-resistant Klebsiella pneumoniae isolate 3 harboring GyrA Ser83Leu, Asp78Asn, Ala171Ser and Val198Ile mutant gene by agar dilution method; format: functional
[31] = system: Klebsiella pneumoniae; experiment: Antimicrobial activity against ciprofloxacin-susceptible Klebsiella pneumoniae isolate 685 harboring GyrA Ala171Ser, Leu187Ile and Val198Ile mutant gene by agar dilution method; format: functional
[32] = system: Klebsiella pneumoniae; experiment: Antimicrobial activity against ciprofloxacin-resistant Klebsiella pneumoniae isolate 95 harboring GyrA Ser83Leu, Asp78Asn, Ala171Ser and Val198Ile mutant gene by agar dilution method; format: functional
[33] = system: Klebsiella pneumoniae; experiment: Antimicrobial activity against ciprofloxacin-resistant Klebsiella pneumoniae isolate 779 harboring GyrA Ser83Leu, Asp78Asn, Ala171Ser and Val198Ile mutant gene by agar dilution method; format: functional
[34] = system: Klebsiella pneumoniae; experiment: microbe, parasite or virus in culture; conditions: isolate 19
[35] = system: Klebsiella pneumoniae; experiment: microbe, parasite or virus in culture; conditions: isolate 16
[36] = system: Klebsiella pneumoniae; experiment: microbe, parasite or virus in culture; conditions: isolate 3
[37] = system: Klebsiella pneumoniae; experiment: microbe, parasite or virus in culture; conditions: isolate 29
[38] = system: Klebsiella pneumoniae; experiment: microbe, parasite or virus in culture; conditions: isolate 24

Q: Which results are given for `CCn1cc(C(=O)O)c(=O)c2ccc(C)nc21` [NALIDIXIC ACID]?
A: MIC [1]: 8 µg/mL (≈ 34.4 µM); MIC [2]: 16 µg/mL (≈ 68.9 µM); MIC [3]: > 512 µg/mL; MIC [4]: > 512 µg/mL; MIC [5]: 4 µg/mL (≈ 17.2 µM); MIC [6]: > 512 µg/mL; MIC [7]: > 512 µg/mL; MIC [8]: 256 µg/mL (≈ 1100 µM); MIC [9]: > 512 µg/mL; MIC [10]: 16 µg/mL (≈ 68.9 µM); MIC [11]: > 512 µg/mL; MIC [12]: > 512 µg/mL; MIC [13]: > 512 µg/mL; MIC [14]: 4 µg/mL (≈ 17.2 µM); MIC [15]: > 512 µg/mL; MIC [16]: > 512 µg/mL; MIC [17]: > 512 µg/mL; MIC [18]: 8 µg/mL (≈ 34.4 µM); MIC [19]: 16 µg/mL (≈ 68.9 µM); MIC [20]: > 512 µg/mL; MIC [21]: > 512 µg/mL; MIC [22]: 4 µg/mL (≈ 17.2 µM); MIC [23]: > 512 µg/mL; MIC [24]: 8 µg/mL (≈ 34.4 µM); MIC [25]: > 512 µg/mL; MIC [26]: 16 µg/mL (≈ 68.9 µM); MIC [27]: > 512 µg/mL; MIC [28]: 8 µg/mL (≈ 34.4 µM); MIC [29]: > 512 µg/mL; MIC [30]: > 512 µg/mL; MIC [31]: > 512 µg/mL; MIC [32]: > 512 µg/mL; MIC [33]: > 512 µg/mL

Q: How did the MIC [1] turn out when `O=C(O)c1cn(C2CC2)c2cc(N3CCNCC3)c(F)cc2c1=O` [CIPROFLOXACIN] was run?
A: Its MIC is under 0.0312 µg/mL.

Q: What about the MIC [2] of the same molecule?
A: The MIC was 2 µg/mL (≈ 6.04 µM).

Q: What about the MIC [3] of the same molecule?
A: The MIC was 32 µg/mL (≈ 96.6 µM).

Q: And the MIC [4]?
A: Its MIC is 8 µg/mL (≈ 24.1 µM).

Q: And the MIC [5]?
A: The MIC was 0.125 µg/mL (≈ 0.377 µM).

Q: What about the MIC [6] of the same molecule?
A: Its MIC is 8 µg/mL (≈ 24.1 µM).

Q: What about the MIC [7] of the same molecule?
A: Its MIC is 32 µg/mL (≈ 96.6 µM).

Q: What about the MIC [34] of the same molecule?
A: The MIC was 8 µg/mL (≈ 24.1 µM).

Q: And the MIC [8]?
A: Its MIC is 1 µg/mL (≈ 3.02 µM).

Q: And the MIC [9]?
A: Its MIC is 32 µg/mL (≈ 96.6 µM).

Q: And the MIC [35]?
A: The MIC was 4 µg/mL (≈ 12.1 µM).

Q: What about the MIC [10] of the same molecule?
A: Its MIC is under 0.0312 µg/mL.

Q: And the MIC [11]?
A: The MIC was 64 µg/mL (≈ 193 µM).

Q: And the MIC [12]?
A: The MIC was 64 µg/mL (≈ 193 µM).

Q: And the MIC [13]?
A: The MIC was 128 µg/mL (≈ 386 µM).

Q: What about the MIC [14] of the same molecule?
A: Its MIC is under 0.0312 µg/mL.

Q: What about the MIC [15] of the same molecule?
A: The MIC was 32 µg/mL (≈ 96.6 µM).

Q: And the MIC [16]?
A: The MIC was 2 µg/mL (≈ 6.04 µM).

Q: What about the MIC [17] of the same molecule?
A: Its MIC is 16 µg/mL (≈ 48.3 µM).

Q: And the MIC [36]?
A: The MIC was 16 µg/mL (≈ 48.3 µM).

Q: What about the MIC [18] of the same molecule?
A: Its MIC is 1 µg/mL (≈ 3.02 µM).

Q: And the MIC [19]?
A: The MIC was 1 µg/mL (≈ 3.02 µM).

Q: And the MIC [37]?
A: The MIC was 16 µg/mL (≈ 48.3 µM).

Q: What about the MIC [20] of the same molecule?
A: The MIC was 4 µg/mL (≈ 12.1 µM).

Q: And the MIC [38]?
A: The MIC was 32 µg/mL (≈ 96.6 µM).

Q: And the MIC [21]?
A: The MIC was 32 µg/mL (≈ 96.6 µM).

Q: And the MIC [22]?
A: Its MIC is under 0.0312 µg/mL.

Q: And the MIC [23]?
A: Its MIC is 8 µg/mL (≈ 24.1 µM).

Q: What about the MIC [24] of the same molecule?
A: Its MIC is under 0.0312 µg/mL.

Q: And the MIC [25]?
A: Its MIC is 4 µg/mL (≈ 12.1 µM).

Q: And the MIC [26]?
A: The MIC was 2 µg/mL (≈ 6.04 µM).

Q: What about the MIC [27] of the same molecule?
A: Its MIC is 0.5 µg/mL (≈ 1.51 µM).

Q: And the MIC [28]?
A: Its MIC is under 0.0312 µg/mL.

Q: What about the MIC [29] of the same molecule?
A: The MIC was 64 µg/mL (≈ 193 µM).

Q: What about the MIC [30] of the same molecule?
A: Its MIC is 16 µg/mL (≈ 48.3 µM).

Q: What about the MIC [31] of the same molecule?
A: Its MIC is 0.125 µg/mL (≈ 0.377 µM).

Q: What about the MIC [32] of the same molecule?
A: Its MIC is 128 µg/mL (≈ 386 µM).

Q: And the MIC [33]?
A: The MIC was 32 µg/mL (≈ 96.6 µM).
